proCasp3 act – procaspase-3 (human) activation. recombinant procaspase-3 D3A, Ac-DEVD-pNA absorbance 405 nm. 330,000 tested, 0.11% active. P42574. activation, % at 8.5 µM;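 active = activation above the mean of all tested compounds plus 3 SD, cut at about 21% in these data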
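Assay system – Procaspase-3 D3A mutant, all three cleavage aspartates alanine · Controls – DMSO-only low control, 5 µM PC-3 D3A high control · Schedule – 1 h compound preincubation, 2 h substrate hydrolysis at 25 °C · Signal – 405 nm absorbance of p-nitroaniline, reads at 0 and 120 min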
PLC-gamma1 inh – blocks human PLC-gamma1 enzyme activity | purified PLC-gamma1, fluorogenic substrate, fluorescence | inhibition, % at 12.2 µM | 370,000 tested, 0.84% active; in the data active = inhibition above about 9.5%
PLC-beta3 inh – blocks human PLC-beta3 enzyme activity; 370,000 tested, 0.18% active; Q01970; Purified PLC-beta3, fluorogenic substrate, fluorescence; AID 720704; inhibition, % at 12.2 µM
Arrestin-AP2 inh – human beta-arrestin and AP2 interaction inhibition | FITC-arrestin peptide / GST-AP2 beads, flow cytometry; AP2 beta2 appendage carries R879A mutation | inhibition, % at 10 µM | 340,000 tested, 0.31% active | AID 504490;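 active = inhibition above a set limit, near 3 SD of compounds lacking own fluorescence, cut at about 54% in these data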
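Test system: GST-tagged AP2 beta2-adaptin appendage (R879A) on 4 µm glutathione beads; also added: fluorescein-tagged arrestin peptide at 50 nM final; timing: 12 min plus 1 h, RT; signal: flow cytometry, FL1 (488/535 nm); read-out: percent drop in bead-associated FITC signal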
sPLA2-III inh – Blocks human group III sPLA2 activity; 370,000 tested, 0.56% active; inhibition, % at 12.2 µM; Q9NZ20; QFRET BODIPY PC-A2 liposome hydrolysis, fluorescence;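 active = inhibition above mean plus 3 SD of compounds lying within the high and low control bounds, cut at about 19% in these data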
Target sequence (Q9NZ20 whole entry, looked up): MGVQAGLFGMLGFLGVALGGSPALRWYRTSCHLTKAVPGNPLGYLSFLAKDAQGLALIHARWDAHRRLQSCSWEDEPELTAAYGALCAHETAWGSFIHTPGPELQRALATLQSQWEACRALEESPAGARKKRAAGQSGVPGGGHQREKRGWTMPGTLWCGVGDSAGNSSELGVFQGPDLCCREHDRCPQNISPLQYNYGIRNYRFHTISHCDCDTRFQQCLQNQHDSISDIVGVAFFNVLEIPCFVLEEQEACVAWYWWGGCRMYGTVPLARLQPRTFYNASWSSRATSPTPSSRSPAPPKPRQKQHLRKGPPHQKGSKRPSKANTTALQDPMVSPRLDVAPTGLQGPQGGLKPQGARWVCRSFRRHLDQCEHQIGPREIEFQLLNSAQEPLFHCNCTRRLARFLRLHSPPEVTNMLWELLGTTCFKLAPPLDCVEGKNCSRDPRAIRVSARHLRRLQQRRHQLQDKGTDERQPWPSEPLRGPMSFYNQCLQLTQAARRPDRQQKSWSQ
proCasp7 act – counter-screen: procaspase-7 (human) activation; recombinant procaspase-7, Ac-DEVD-pNA absorbance 405 nm; D23A/D198A/D206A triple mutant, cannot self-cleave; scale: DMSO 0, 5 µM enzyme 100; activation, % at 8.5 µM; P55210; 330,000 tested, 0.093% active;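 active = percent activation above the screen-wide mean plus 3 SD, cut at about 25% in these data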
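Test system: Procaspase-7 triple mutant (PC-7 D3A). Also added: Ac-DEVD-pNA substrate, 400 µM as added. Schedule: 1 h enzyme–compound preincubation and 2 h substrate reaction, both 25 °C. Signal: p-Nitroaniline absorbance at 405 nm, read at 0 and 120 min. Control set: low DMSO alone, high DMSO plus 5 µM PC-7.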
PLCgamma1 ctr – inhibits human PLC-gamma1 in PLC-beta3 counter-screen; purified PLC-gamma1, fluorogenic substrate, fluorescence; shares compounds with PLC-gamma1 inh; inhibition, % at 12.3 µM; 3,300 tested, 3.1% active; in the data active = inhibition above about 9.5%
PLCb3 confirm – human PLC-beta3 inhibition, confirmation. purified PLC-beta3, fluorogenic substrate fluorescence. AID 743261. 3,300 tested, 1% active. shares compounds with PLC-gamma1 inh. inhibition, % at 12.3 µM
Each line names hits and unclear results; the compound was inactive in the other large screens (follow-up assays come after a bar, where shown). A selection: hits, their analogues and other compounds. The true share with any hit is near 1.9%. Rule as the data show it, unless noted: active = inhibition above about 11%; inactive = the rest.

C[C@@H]1[C@H](O)C[C@@]23COC(=O)C2=CCC[C@@H]3[C@@]1(C)CC/C(=C/CO)CO	none
Cc1cc(C(=O)N2CCC2(C)C(=O)Nc2ccc3[nH]ncc3c2)nn1C (stereo not given)	PLC-beta3 inh 15 (no result: proCasp3 act, Arrestin-AP2 inh, proCasp7 act) | PLCgamma1 ctr inactive | PLCb3 confirm inactive
Cc1ccc(S(=O)(=O)Cc2nc3ccccc3c(=O)[nH]2)cc1	PLC-beta3 inh 19 | PLCgamma1 ctr inactive | PLCb3 confirm inactive
Cc1ccc(C(=O)NC(=S)Nc2ccc(CN3CCOCC3)cc2)cc1	PLC-gamma1 inh 10 | PLCgamma1 ctr inactive | PLCb3 confirm inactive
COc1ccc(CN(CCN2CCOCC2)C(=O)c2cc(F)cc(F)c2)cc1OC	none (no result: proCasp3 act, Arrestin-AP2 inh, proCasp7 act)
CCCCn1c(-c2nonc2NC(=O)c2ccccc2Cl)nc2ccccc21	PLC-gamma1 inh 12.3 (no result: proCasp3 act, proCasp7 act) | PLCgamma1 ctr inactive | PLCb3 confirm inactive
O=C(C1CCCC1)N1CCCC(Nc2ccc(F)cc2)C1 (stereo not given)	none
CC/C(Cc1ccccc1)=N/NC(=O)CNC(=O)c1ccc(Cl)cc1Cl	PLC-gamma1 inh 11 (no result: proCasp3 act, proCasp7 act) | PLCgamma1 ctr inactive | PLCb3 confirm inactive
CC(C)(C)N(NC(=O)Nc1ccccc1)C(=O)c1ccccc1	PLC-gamma1 inh 13 | PLCgamma1 ctr inactive | PLCb3 confirm inactive
O=C(NCCc1c[nH]c2ccccc12)c1ccc(Sc2ccccc2Cl)c([N+](=O)[O-])c1	none (no result: proCasp3 act, Arrestin-AP2 inh, proCasp7 act)
CC(c1nnc(SCC(=O)N2CCc3ccccc32)n1-c1ccc(Cl)cc1)N(C)C (stereo not given)	none
O=C(NCCOc1ccccc1)c1ccccc1Cl	none
COc1ccc(OC)c(NC(=O)COC(=O)Cc2ccc(-c3ccccc3)cc2)c1	PLC-gamma1 inh 14 | PLCgamma1 ctr inactive | PLCb3 confirm inactive
O=C(CSc1nc2ccc(Nc3nc(N4CCOCC4)nc(N4CCOCC4)n3)cc2s1)Nc1ccccc1	none (no result: proCasp3 act, Arrestin-AP2 inh, proCasp7 act)
COc1ccccc1NS(=O)(=O)c1cc(NC(=O)CNC(=O)c2ccccc2)ccc1C	PLC-gamma1 inh 10.9 | PLCgamma1 ctr inactive | PLCb3 confirm inactive
CCN(CC)C(=O)c1nc[nH]c1C(=O)N(CC)CC	PLC-gamma1 inh 14 | PLCgamma1 ctr inactive | PLCb3 confirm inactive
CN(Cc1ccccc1)C(=O)OCc1cn(Cc2cc(F)cc(F)c2)nn1	none (no result: proCasp3 act, Arrestin-AP2 inh, proCasp7 act)
N=C1C(c2nc3ccccc3[nH]2)=C(O)CN1c1ccc(F)cc1	none
CN(Cc1ccccc1)C(=O)Cn1nnc(-c2ccccc2)c1COc1ccc2ccccc2c1	PLC-gamma1 inh 11.2 (no result: proCasp3 act, Arrestin-AP2 inh, proCasp7 act) | PLCgamma1 ctr inactive | PLCb3 confirm inactive
Cc1cc2cc(CCNS(=O)(=O)c3ccc(F)cc3)c(=O)[nH]c2cc1C	none
CC(CCc1ccccc1)NC(=O)c1ccc(C(=O)NC(C)CCc2ccccc2)cc1 (stereo not given)	none
COc1ccc2c(c1)CCCC21NC(=O)N(CC(=O)N2CC(C)OC(C)C2)C1=O (stereo not given)	PLC-gamma1 inh 13 | PLCgamma1 ctr inactive | PLCb3 confirm inactive
CNC(=S)NNc1nc(-c2ccccc2)c2cc(Cl)ccc2n1	none
O=S(=O)([N-]c1nc2ccccc2nc1-[n+]1ccccc1)c1ccc(F)cc1	PLC-gamma1 inh 11 | PLCgamma1 ctr inactive | PLCb3 confirm inactive
COc1ccc(C(O)c2nc(-c3cc(F)cc(Cl)c3)cs2)cc1 (stereo not given)	none (no result: proCasp3 act, Arrestin-AP2 inh, proCasp7 act)
CCc1cccc(NC(=O)COC(=O)c2c(C)nn(-c3ccccc3)c2C)c1	none (no result: proCasp3 act, Arrestin-AP2 inh, proCasp7 act)
